# FN deposition inh: fibronectin deposition inhibition; AH1F fibroblasts, Alexa488-fibronectin deposition fluorescence, overnight; AID 743247; inhibition, % at 12.6 µM; 0.086% of 350,000 active;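 active = mean inhibition across replicates of 30% or more, regardless of how many single replicates reach that level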;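 note: positive control wells lacked labelled fibronectin entirely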
#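 Assay system: AH1F fibroblasts assembling fluorescent fibronectin matrix; Amount: 10000 AH1F cells per well; Buffer or medium: DMEM, 2% serum; Probe or stimulus: Alexa488-fibronectin, 24 nM final in well; Doses: single compound dose, delivered by pin transfer; Incubation: 1 h adhesion, overnight exposure; Measured by: fluorescence 485/525 nm; Read-out: fibronectin deposition inhibition.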
# ERAP1 HTS inh: inhibitors of human ERAP1 aminopeptidase; inhibition, % at 10.7 µM; 0.15% of 340,000 active; AID 652197; recombinant ERAP1, Leu-AMC fluorescence, 60 min;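 active = mean replicate inhibition of at least 30%, or all replicates individually reaching that 30% level; inactive = mean below 30% and not every replicate reaching it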;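 note: 0% = neutral control wells and 100% = L-leucinethiol positive control wells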
# FGF22 binding: shifts melting point of recombinant human FGF22; Q9HCT0; recombinant FGF22 thermal shift, SYPRO orange fluorescence; percent of sucrose octasulfate shift, DMSO zero; activity (Tm shift, normalised), % at 9.99 µM; 1.5% of 340,000 active; AID 651658;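 active = mean Tm shift, scaled 0 neutral to 100 positive control, at about 1.3% or above, every replicate too, limit read from the data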
# Target sequence (Q9HCT0 whole entry, looked up): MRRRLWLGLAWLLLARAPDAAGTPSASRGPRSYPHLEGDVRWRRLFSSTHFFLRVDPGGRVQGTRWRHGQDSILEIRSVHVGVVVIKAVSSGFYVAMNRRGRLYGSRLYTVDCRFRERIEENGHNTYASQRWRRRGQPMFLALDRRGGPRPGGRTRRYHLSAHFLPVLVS
# SIRT5 block: sirtuin-5 (human) deacylase inhibition. Q9NXA8. 1.1% of 330,000 active. Purified SirT5, succinyl-peptide AMC, trypsin-coupled fluorescence. inhibition, % at 15 µM; in the data active = inhibition above about 15%
# PGC1a acetyl inh: modulators of PGC1a acetylation | U2OS PGC1a acetylation, AlphaScreen anti-acetyl-lysine; with virally co-expressed GCN5 acetyltransferase | inhibition, % at 15.6 µM | 0.17% of 350,000 active;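 active = every replicate shows inhibition of at least 40%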;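 note: 0% = neutral control wells and 100% = positive control wells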
# Numbers without * were called inactive; x = not tested or not shown; ! = repeats disagree. An excerpt weighted towards active compounds, which were near 2.2% of everything screened.
SMILES,FN deposition inh,ERAP1 HTS inh,FGF22 binding,SIRT5 block,PGC1a acetyl inh
CN(C[C@H]1[C@@H](c2ccc(C3=CCCC3)cc2)[C@@H](CO)N1CCC(F)(F)F)S(C)(=O)=O,1.2,x,x,24.7*,x
CC(C)(C)c1ccc(OCCC(=O)OCC(=O)NC2CCS(=O)(=O)C2)cc1 (stereo not given),-1.0,1.1,43.2*,2.1,x
COc1ccccc1/C=C/C(=O)OCC(=O)Nc1ccccc1Sc1ccccc1,3.0,-1.9,0.2,17.5*,x
Cc1ccc(S(=O)(=O)N(C)C[C@@H]2OCCCC[C@H](C)Oc3ccc(NS(=O)(=O)c4ccc(Cl)cc4)cc3C(=O)N([C@@H](C)CO)C[C@@H]2C)cc1,-2.9,-0.1,0.4,21.5*,-0.6
O=C(Nc1ccccc1F)N[C@@H]1CC[C@H](CCNC(=O)C2CCOCC2)O[C@H]1CO,-20.7,-0.7,0.1,-5.6,3.9
O=c1c2ccccc2c(/C=N/c2nnc(Cc3ccccc3)s2)c(O)n1-c1ccc(Cl)cn1,-2.0,-0.1,0.4,1.5,x
Cc1[nH][nH]c(=O)c1C(c1ccccc1[N+](=O)[O-])C(C#N)C#N (stereo not given),-4.6,0.5,-0.1,1.1,10.3
COc1ccc(OCC(=O)OCC(=O)Nc2cc(S(=O)(=O)N3CCOCC3)ccc2Cl)cc1,-5.6,0.4,42.9*,x,-3.4
COc1cccc(C(=O)NCC(=O)NNc2ncnc(N)c2[N+](=O)[O-])c1,10.4,1.2,43.1*,0.1,1.0
O=C(NCCc1ccc(Cl)cc1)C1CC(=O)N(C2CCCC2)C1 (stereo not given),-0.9,-1.7,0.0,-2.2,3.5
CN(C(=O)c1cccc(NC(=O)Cc2ccc(NC(=O)C3CCN(C(=O)C4CCCC4)CC3)cc2)c1)C1CCC1,-2.6,-4.9,0.3,-6.2,2.7
CCOc1ccc(NC(=O)CCC(=O)N/N=C/c2ccc3c(c2)OCO3)cc1,x,1.3,-0.1,-1.6,x
COc1ccc(OC)c(NS(=O)(=O)c2ccc(NC(C)=O)cc2)c1,x,x,x,x,9.1
CC(C)(C)c1ccc(OCCCC(=O)Nc2ccc(S(N)(=O)=O)cc2)cc1,-0.7,-2.2,44.1*,-2.7,-13.8
O=C(NCCNC(=O)Nc1ccc(Cl)cc1)Nc1ccc(Cl)cc1,-0.4,-3.1,0.0,-1.0,x
CC(C)[C@@H]1CC=CC[C@H](C)Oc2ccccc2C(=O)N(C)[C@@H](C)C(=O)N1 (mixture of isomers),-11.7,x,x,x,x
O=c1c2ccccc2c(/C=N/c2n[nH]c(CCCO)n2)c(O)n1-c1ccccc1Cl,9.6,-1.0,43.0*,1.9,-2.1
CCOc1ccccc1NC(=O)COC(=O)c1ccc(S(=O)(=O)N2CCCC2)cc1,15.5,-0.4,-0.1,0.0,x
CS/C(=N\S(=O)(=O)c1cccs1)Nc1cccc(Cl)c1C,-6.2,-0.9,0.2,-0.6,10.8
CC(=O)NS(=O)(=O)c1ccc(NC(=O)c2ccc(-n3nc(C)cc3C)cc2)cc1,9.0,-3.3,43.1*,-0.7,x
C[C@@H]1CN([C@H](C)CO)C(=O)CCCn2nncc2CO[C@@H]1CN(C)Cc1ccc2c(c1)OCO2,8.1,2.4,0.6,-1.7,-3.8
CCOC(=O)Cn1cc(C#N)c2cccc(CC)c21,-4.9,-3.6,0.2,23.9*,-3.0
Cc1ccccc1CN1CCN(Cc2ccc3cccc(F)c3n2)CC1CCO (stereo not given),-0.6,0.3,-0.3,35.9*,2.8
C[C@H](CO)N1C[C@H](C)[C@H](CN(C)C(=O)C2CCC2)Oc2ncc(C#Cc3ccccc3F)cc2C1=O,x,0.6,-0.1,-8.0,-0.1
C=CCC[C@H](CCCCC)OC(=O)/C=C/[C@H](O)[C@@H](O)C[C@H](O)CC=C,-1.7,x,-0.2,1.6,x
C[C@@H]1CCCCO[C@H](CN(C)C(=O)Nc2ccccc2)[C@H](C)CN([C@@H](C)CO)C(=O)c2cc(NS(C)(=O)=O)ccc2O1,3.9,-0.5,-0.1,-1.2,11.3
COCCNC(=O)[C@@H]1[C@@H](CO)[C@@H]2Cn3c(ccc(-c4ccc(OC)cc4)c3=O)[C@H]1N2C(=O)NC(C)C,x,0.2,0.2,-83.0,7.1
COC(=O)c1cccc(NC(=S)Nc2cc(Cl)ccc2OC)c1,-9.5,-0.7,43.3*,-2.6,-2.2
